# A selection: hits, their analogues and other compounds. The true share with any hit is near 2.2%.
# C8 TRAIL sens – sensitizes caspase-8 expressing cells to TRAIL. NB7+C8 cells + TRAIL, ATPlite viability luminescence. inhibition (viability loss, TRAIL sensitization), % at 10 µM. 360,000 compounds, 1% hits. AID 624354;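 active = compounds causing at least 50% loss of cell viability in the single-dose screen, relative to plate controls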
# NF-kB expr up – raises NF-kB expression in human neuronal cells | NF-kB reporter expression; stronger effect = higher value | 190,000 compounds, 1.6% hits | AID 1239 | fold change at 12.5 µM; in the data active = fold change above about 3.3
# FLuc stim CS – firefly luciferase counter-screen for stimulation assays; ATPlite luciferase biochemical, luminescence, 10 min; 0 = ATP-free wells, 1 = DMSO control; activation factor at 10 µM; 200,000 tested, under 10 active;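 active = luciferase activation factor, scaled between plate controls, of at least 2 with compound at 10 µM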
# Target sequence (P08659 whole entry, looked up): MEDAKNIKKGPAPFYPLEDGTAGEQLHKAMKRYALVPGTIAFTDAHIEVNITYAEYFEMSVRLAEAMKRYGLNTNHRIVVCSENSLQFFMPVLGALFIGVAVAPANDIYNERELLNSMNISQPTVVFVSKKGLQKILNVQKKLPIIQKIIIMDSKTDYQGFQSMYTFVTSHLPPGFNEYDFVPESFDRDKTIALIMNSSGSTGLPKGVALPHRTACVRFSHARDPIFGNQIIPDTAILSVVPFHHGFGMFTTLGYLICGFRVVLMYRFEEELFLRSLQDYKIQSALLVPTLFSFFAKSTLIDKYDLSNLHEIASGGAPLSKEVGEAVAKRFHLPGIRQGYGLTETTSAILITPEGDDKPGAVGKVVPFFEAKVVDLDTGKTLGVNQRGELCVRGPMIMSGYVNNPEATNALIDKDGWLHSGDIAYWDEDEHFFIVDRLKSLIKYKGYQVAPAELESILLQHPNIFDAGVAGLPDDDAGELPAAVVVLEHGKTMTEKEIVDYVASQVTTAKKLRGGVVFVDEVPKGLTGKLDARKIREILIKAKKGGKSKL
#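 Material: Luciferase/luciferin reagent mix; Doses: test compounds dosed from 2 mM stocks in 100% DMSO; Schedule: 10 min incubation after luciferase reagent addition, room temperature; Measured by: luminescence from luciferase reaction; Read-out: luminescence gain marking luciferase activators.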
# PPC-1+TRAIL kill – PPC-1 cancer cell killing with TRAIL present; PPC-1 cells + TRAIL, ATPLite viability luminescence; cell killing (% activity), % at 4 µM or 5 µM; 220,000 compounds, 0.41% hits; AID 1443;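 active = cell killing above 50% in the first pass at 4 µM, then a duplicate retest at 5 µM averaging 50% or more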;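 note: plate controls were cells with TRAIL plus DMSO for no effect and medium-only wells lacking cells for full effect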
# APP 5'UTR act – activates APP 5'UTR luciferase reporter | SH-SY5Y APP 5'UTR luciferase reporter, luminescence; zero percent = DMSO vehicle wells | activation, % at 2 µM | 190,000 compounds, 1% hits;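 active = activation above a set limit, based on mean plus 3 SD of controls, cut at about 140% in these data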
# FLuc inhib CS – Photinus pyralis luciferase inhibition counter-screen | P08659 | ATPLite firefly luciferase biochemical luminescence, 10 min | inhibition, % at 10 µM | 200,000 compounds, 1.5% hits | AID 1006;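 active = inhibition above about 50% when tested at 10 µM, limit read from the data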
# Active calls of the source: *; nt = no result shown.
SMILES,C8 TRAIL sens,NF-kB expr up,FLuc stim CS,PPC-1+TRAIL kill,APP 5'UTR act,FLuc inhib CS
CC1(C)CC(=O)c2c(O)cc(OCc3ccc(Br)cc3)cc2O1,12.8,1.54,0.8,22.8,138.7*,21.2
O=C(N/N=C/c1ccccn1)c1ccc(N/N=C/c2ccccn2)cc1,-0.6,0.89,0.3,44.4,47.7,72.3*
CC(=O)c1cccc(NC(=O)c2ccc(-c3ccccc3[N+](=O)[O-])o2)c1,-1.3,4.04*,0.8,14.5,120.8,17.5
O=C1C(C2=NC(C(=O)O)C3C(=O)N(c4ccccc4)C(=O)C23)=C(O)c2ccccc21 (centres undefined),16.6,1.46,0.8,-2.7,-4.8,15.1
O=C(NC1=NCCS1)c1sc2cc(F)ccc2c1Cl,15.1,4.81*,0.5,-0.6,86.2,46.9
Cc1cccc(C(=O)N/N=C/c2ccccn2)c1,32.3,1.7,0.5,41.4,21.7,50.6*
O=CNc1cc(-c2cccc(F)c2)cn2c(-c3ccc(F)c(Cl)c3)cnc12,4.2,nt,nt,nt,nt,nt
CCCCNC(=O)C(NC(=O)c1ccc2c(c1)OCO2)C(=O)c1ccccc1 (centres undefined),-14.5,nt,nt,nt,nt,nt
Cc1ccc(NC(=S)c2ccc(N(C)C)cc2)cc1,38.6,3.45*,0.4,8.8,149.8*,57.6*
CNc1nc(-c2ccc3c(c2)CCN3C(=O)c2ccccc2F)cs1,44.0,7.49*,0.4,25.4,207.9*,64.9*
COc1cccc(C(O)c2nc(-c3cccc(F)c3)cs2)c1 (centres undefined),-4.6,nt,nt,nt,nt,nt
CCCc1c(Cc2cccc(F)c2)ncn1Cc1cccc(-c2ccccc2)c1,-4.7,nt,nt,nt,nt,nt
Cc1ccc(OCCN2CCC2(C)C(=O)Nc2ccc3c(c2)OCCO3)cc1 (centres undefined),1.0,nt,nt,nt,nt,nt
O=C(Nc1ccc2c(c1)OCO2)c1cc(C2CCCCN2C(=O)c2ccccc2)on1 (centres undefined),-6.1,nt,nt,nt,nt,nt
Cc1ccccc1C(=O)Nc1nnc(SCC(=O)NC2CC2)s1,53.2*,nt,nt,nt,nt,nt
CCCCC1C(=O)N(c2ccccc2)N(c2ccc(O)cc2)C1=O (centres undefined),57.1*,nt,nt,nt,nt,nt
COC(=O)[C@@]12C[C@@H](CC(=O)N3CCC(c4ccccc4)CC3)C(=O)N(Cc3ccc4c(c3)OCO4)C1=CCC(C)(C)C2,7.6,nt,nt,nt,nt,nt
Fc1ccc(-n2nnc(-c3ccnc4ccccc34)n2)cc1,26.6,4.8*,0.6,22.8,141.6*,37.8
COc1ccc(C(N)c2csc(Nc3nncc4ccccc34)n2)cc1 (centres undefined),-19.0,nt,nt,nt,nt,nt
O=S1(=O)N[C@@H](Cc2ccccc2)COc2cc(Br)ccc21,-4.3,nt,nt,nt,nt,nt
Cc1ccc(C(=O)O/N=C/c2ccc3c(c2)OCO3)cc1,-6.8,1.15,0.4,3.3,28.6,58.8*
c1ccc2c(c1)oc1c(NCCN3CCOCC3)ncnc12,-11.9,0.72,1.1,16.7,-6.0,-7.5
C=CCn1c(COc2ccc(Cl)cc2)nnc1SCC(=O)N/N=C/c1cccc(O)c1,18.7,1.16,1.1,11.0,2.0,-6.0
COc1cccc(CN2CCC(C(=O)NC(C)c3cccc4ccccc34)CC2)c1 (centres undefined),10.9,nt,nt,nt,nt,nt
O=C(NCCOc1ccccc1)C1C(=O)Nc2ccccc2C(=O)N1C1CCCCC1 (centres undefined),-3.0,nt,nt,nt,nt,nt
SMILES,C8 TRAIL sens,NF-kB expr up,FLuc stim CS,PPC-1+TRAIL kill,APP 5'UTR act,FLuc inhib CS
COc1ccc(NC(=O)C=C(C)C)cc1Cl,17.3,4.65*,0.8,6.5,152.7*,19.4
O=C(N/N=C/C=C/c1ccccc1[N+](=O)[O-])c1cccs1,-8.3,4.24*,1,-22.0,8.7,3.5
O=C(N/N=C/c1cccs1)c1n[nH]c2c1CCC2,37.2,3,0.3,24.8,5.6,69.7*
COc1ccc(C(C(=O)NCc2ccccc2)n2c(=O)c(-c3ccco3)nc3ccccc32)cc1 (centres undefined),11.3,nt,nt,nt,nt,nt
Clc1cc(Br)ccc1OCCN1CCOCC1,1.0,1.3,1,39.0,8.9,-0.7
Fc1ccccc1N1CCN(c2cnc3ccccc3n2)CC1,19.5,6.31*,0.7,1.0,nt,25.4
CC(C)N(C(=O)COC(=O)c1cccnc1Cl)c1ccccc1,-0.8,nt,nt,nt,nt,nt
Cn1cc(Cc2ccc(C(=O)N3CCOCC3)cn2)c2ccccc21,-18.9,nt,nt,nt,nt,nt
CC(C)c1ccc(Nc2nc(CC(=O)O)cs2)cc1,24.8,7.22*,0.3,-2.1,241.8*,71.1*
COc1ccc(Nc2cccc3ccccc23)cc1,55.9*,nt,nt,nt,nt,nt
CCOC(=O)C1=CCN(S(=O)(=O)c2ccccc2F)C1c1ccc(Cl)c(Cl)c1 (centres undefined),-5.9,nt,nt,nt,nt,nt
COc1ccccc1Nc1ncc(-c2cccs2)s1,-0.3,5.13*,0.8,26.6,8.6,21.0
NC(c1csc(Nc2cc(NCCCO)ncn2)n1)c1ccccc1Cl (centres undefined),22.2,nt,nt,nt,nt,nt
Cc1ccc(-c2nc(N/N=C/c3cccc([N+](=O)[O-])c3)c3ccccc3n2)cc1,64.5*,0.95,0.2,nt,37.5,81.6*
CNc1ncc(C(=O)c2ccc(F)cc2)s1,0.3,2,0.9,16.9,39.0,14.0
Cc1sc2ncnc(SCC(=O)N3c4ccccc4Sc4ccc(Cl)cc43)c2c1C,-1.8,1,1.1,-2.2,7.0,-6.0
CCc1nc2ccc(C(=O)N3CCN(C(C)=O)CC3)cn2c1N(CC)C(=O)NCCc1ccccc1,11.7,nt,nt,nt,nt,nt
CCCNC(=O)C1(C)CCN(C(=O)c2cccnc2Oc2ccccc2)C1 (centres undefined),-1.5,nt,nt,nt,nt,nt
CN1/C(=C/C(=O)c2nc(S(C)(=O)=O)ncc2Cl)C(C)(C)c2ccccc21,66.7*,1.62,1,-5.2,-56.6,-2.6
O=C(Nc1ccc(Br)cc1F)c1ccc2c(c1)OCCO2,53.6*,nt,nt,nt,nt,nt
CN(C)CCNC(=O)c1cc2c(s1)-c1ccc(Cl)cc1SC2,96.9*,nt,nt,nt,nt,nt
Cc1ccc(C(=O)Nc2ccc3ccccc3c2)cc1,82.6*,nt,nt,nt,nt,nt
COc1cc(SC)ccc1C(=O)Nc1ccc(C)cc1,25.2,6.57*,0.5,22.6,184.2*,53.8*
O=C1C(Br)=C(c2ccccc2)C(c2ccccc2)=C1c1ccccc1,82.5*,nt,nt,nt,nt,nt
Cn1c(-c2ccccc2)c(C(=O)CCl)c2ccccc21,92.3*,1,1,20.6,12.0,-2.6

# Bioassay records as filed in PubChem.
